HCT116 PTEN-null: growth suppressors of cells with PTEN tumor suppressor deletion; 1.2% of 140,000 active; HCT116 PTEN-null viability, CellTiter-Glo, 60 h; hits give low values; AID 827; viability, % at 10 µM;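 active = viability at or below a set limit, 4 SD under the median of all tested compounds, cut at about 3.7% in these data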;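 also: PTEN knockout HCT116 line with beta catenin targeted HCT116 as companion control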
HCT116 bCat-KO: beta-catenin-lacking colon tumor cell growth suppression | HCT116 beta-catenin knockout viability, CellTiter-Glo, 60 h; hits give low values | viability, % at 10 µM | 1.5% of 140,000 active;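 active = viability at or under a set limit, the compound median less 4 SD, cut at about 6% in these data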;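 also: 0% = Hyamine 1622 control at 20 µM and 100% = untreated cell control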
Dynein cargo inh: dynein cargo transport inhibition | 0.47% of 220,000 active | z-score, hits read low | 3617.4 mouse cells, GR-EGFP nuclear translocation imaging; test concentration mostly 20 µM; stimulated with dexamethasone, 1 µM; hits give low values;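 active = plate z-score of nuclear minus cytoplasmic receptor signal below a set negative limit, without overly bright fluorescence or cell loss, cut at about -3.5 in these data, passing the limit was not always enough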;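 also: z-score of nuclear minus cytoplasmic ring GR-EGFP intensity difference per well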
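Buffer or medium: tetracycline-free induction medium containing charcoal-stripped FBS / Reagent: dexamethasone agonist, 1.0 µM final, for 30 min / Technique: automated 10x imaging of fixed Hoechst-stained cells / Times: induction 48 h, compound 1 h, agonist 30 min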
Autophagy HCS: modulators of autophagy | MEF GFP-LC3 puncta imaging; test concentration mostly 10 µM | calls only at 10 µM (by protocol) | 0.98% of 190,000 active | AID 463193;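 active = percentage of spot-positive cells more than 3 SD above its plate mean, without a fluorescence outlier flag or 80% toxicity; inconclusive = no clear call, values can overlap the other calls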;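 also: spot-positive cell cutoff set from DMSO-treated cells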
SDO1 yeast rescue: sdo1-depleted yeast growth rescue; S. cerevisiae sdo1-depleted JHY4D growth rescue, OD600 30 h; hits give high values; pdr5 snq2 efflux-pump mutant strain; z-score at 10 µM; 0.21% of 140,000 active;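 active = z-score above 3 at both the 24 hr and the 30 hr optical density reads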;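 also: z-score against mean and SD of all compound wells on the same plate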
Dynein inh conf: dynein cargo transport inhibition, confirmation; 3617.4 GR-EGFP nuclear translocation imaging, dexamethasone-induced; AID 463116; 69% of 1,000 active; calls only at 20 µM; shares compounds with Dynein cargo inh;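 active = inhibition of receptor movement into the nucleus at or above a set limit in both runs, with normal cell brightness and cell count; inconclusive = limit reached in only one run, brightness and count normal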;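 also: dexamethasone at 1 µM final in well for 30 min; nuclear minus cytoplasmic GR-EGFP mean intensity difference in channel 2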
The depositor's hits bear a star; i = inactive; ? = inconclusive; · = no result shown; + = active, no number. The list is not random: actives were taken first. Their share in the collection is about 2.2%.

SMILES	HCT116 PTEN-null	HCT116 bCat-KO	Dynein cargo inh	Autophagy HCS	SDO1 yeast rescue	Dynein inh conf
Cc1cc2nc(CSc3ccccc3)cc(=O)n2[nH]1	·	·	-0.91	i	·	·
Cc1ccc2c(c1)C(=NC1CCCCC1)c1cc3ccccc3nc1-2	51	55	-0.48	i	-1.8	·
Cc1cc(C)c(C(=O)CSc2nnc(C)c(=O)[nH]2)cc1C	·	·	3.1	i	·	·
COc1cccc(N(C(=O)CCl)C(C(=O)NCCc2ccccc2)c2cccs2)c1 (centres undefined)	1.2*	2.4*	-5.5*	i	-0.56	+
COCCCn1c(O)c(/C=C2\N=C(C#N)C(=Nc3ccc(C)cc3)O2)sc1=S	·	·	-6.4	·	·	+
Cc1nc2ccccn2c1C(=O)OCC#N	·	·	-1.1	i	·	·
Nc1nc(Sc2c([N+](=O)[O-])cc(C(F)(F)F)cc2[N+](=O)[O-])n[nH]1	·	·	-7.1*	·	·	+
COC(=O)c1cc([N+](=O)[O-])c(-n2ccnc2)c([N+](=O)[O-])c1	99	99	-3.5*	i	0.6	+
CC(=O)/C=C1/C(=O)Nc2ccccc21	·	·	-5.6*	i	·	+
Cc1cc(=O)[nH]c2ccccc12	92	92	-0.51	i	1.6	·
O=C(O)c1ccc(N2CC3CC(C2)c2cccc(=O)n2C3)c(NS(=O)(=O)c2cccc(C(F)(F)F)c2)c1 (centres undefined)	·	·	-0.49	i	·	·
COc1ccc(N(C(=O)CCl)C(C(=O)NCCc2ccccc2)c2cccs2)cc1Cl (centres undefined)	0.9*	1.8*	-4.8*	i	-0.9	+
CCC(=O)N(C1=C(NC)C(=O)c2ccccc2C1=O)C(C)C	·	·	-0.48	i	·	·
O=C(OCCN1C(=O)c2cccc3c(N4CCOCC4)ccc(c23)C1=O)c1cccc(Cl)c1	20	22	-3.8	+	-0.32	?
Cc1c(CCOC(=O)C23CC4CC(CC(C4)C2)C3)sc[n+]1Cc1ccccc1	78	76	-0.12	i	0.67	·
O=C(NC(Cc1c[nH]c2ccccc12)C(=O)OCC(=O)c1cccc2ccccc12)c1cccs1 (centres undefined)	90	89	0.38	i	0.48	·
CC1CCN(S(=O)(=O)c2cccc(C(=O)O)c2)CC1	90	93	-0.18	i	0.41	·
COc1ccccc1/C=C/C(=O)/C=C/c1ccccc1O	·	·	-4.2*	·	·	+
O=C(NCc1cccnc1)/C(=C\c1ccc(-c2ccc(Br)cc2)o1)S(=O)(=O)c1ccccc1	0.9*	1.6*	-4.6*	i	-1.9	+
Cn1c(=O)c([N+](=O)[O-])c(Cl)c2ccccc21	·	·	-6.3*	i	·	+
Cn1c(C(=O)NC2CCCCCC2)cc2c(=O)n(C)c3ccccc3c21	54	61	-0.81	i	-1.7	·
CCc1ccc(NS(=O)(=O)c2cccs2)cc1	98	100	-4.1	i	0.43	i
Cc1ccc(/C=C2/C(=O)ON=C2c2ccccc2)o1	·	·	-6*	·	·	+
O=C(O)CSc1cc(C(=O)c2cc(F)ccc2O)cn2c(=O)c3c(-c4ccccc4)csc3nc12	·	·	-0.27	·	·	·
CC(=O)n1cc(N(C(=O)CCl)c2ccccc2)c2ccccc21	·	·	-4.5*	·	·	+
SMILES	HCT116 PTEN-null	HCT116 bCat-KO	Dynein cargo inh	Autophagy HCS	SDO1 yeast rescue	Dynein inh conf
CCNc1nc(NCC)n2c(SCC(=O)O)nnc2n1	97	89	-0.26	i	0.43	·
O=c1[nH]c2ccccc2c2oc(CCl)nc12	·	·	-4.1*	·	·	?
CC(C)(C)OC(=O)NCCc1nnc(S(=O)(=O)Cc2ccc(Cl)cc2Cl)o1	43	21	-6.3*	i	-2.3	?
CN(C)c1ccc(CN(C)C2CCCCC2)cc1	87	99	0.07	i	-0.37	·
O=C1ON=C(c2ccccc2)/C1=C\c1ccco1	·	·	-4.4*	·	·	+
CC1=Nc2ccccc2/C1=C/c1nc(-c2ccc(C)s2)oc1O	·	·	-6.7	i	·	?
Cc1ccc(S(=O)(=O)NC(C(=O)N2CCOCCOCCOCC2)c2ccccc2)cc1 (centres undefined)	·	·	0.89	i	·	·
CC(C)NC(=O)NC(=O)COC(=O)Cc1c(F)cccc1Cl	·	·	0.12	i	·	·
CCC1=C2CC[C@H]3C(=O)N(CC(=O)OC)C(=O)[C@H]3[C@H]2[C@@]2(C)C(=NCC(=O)OC)OC(=O)N2C1=O	·	·	2.7	·	·	·
COc1ccc(/C=N/NC(=O)CN(c2ccc(OC)cc2)S(=O)(=O)c2ccccc2)cc1	·	·	-0.84	i	·	·
O=[N+]([O-])c1ccc(C2=NN(c3ccccc3)C(c3ccco3)C2)cc1 (centres undefined)	·	·	-8.2	·	·	i
Cc1cc(C)nc(S/C=C/C(=O)c2ccccc2F)n1	·	·	-3.7*	·	·	+
C=CCNc1cnn(-c2ccc(C)cc2)c(=O)c1Sc1ccc(C)cc1	·	·	0.41	i	·	·
O=C(Nc1ccc(F)cc1)c1nn(-c2ccccc2)c(=O)cc1Cl	·	·	-5.4*	i	·	+
N#CC(C#N)=C1C=C2C=C(N3CCOCC3)CCC2CC1 (centres undefined)	·	·	-7*	i	·	+
O=c1c(Cl)cc(Cl)nn1-c1ccccc1	2.7*	4.1*	-3.5*	i	-0.52	+
CCOC(=O)c1c(C2COc3ccccc3O2)csc1N (centres undefined)	77	74	-0.43	i	-1.1	·
N#Cc1ccccc1CSc1nc(O)cc(=O)[nH]1	94	91	-0.94	i	1.1	·
COc1cc(/C=N\NC(=O)CN2CCOCC2)ccc1OCC(=O)Nc1ccc(C)c(C)c1	73	77	-0.12	i	0.8	·
CCCN1C(=O)/C(=C/C=C2\N(CC)c3ccccc3C2(C)C)SC1=S	85	75	-7.9	+	-1	i
COc1cc(OC)cc(C(=O)NCc2cc(C)nc3ccccc23)c1	·	·	-0.06	i	·	·
O=C(COC(=O)C1CC1)Nc1ccc2c(c1)OCO2	·	·	0.056	i	·	·
CN1CCN(C2=CC3=CC(=C(C#N)C#N)CCC3CC2)CC1 (centres undefined)	·	·	-3.8*	+	·	i
CC(=O)N(C(C)=O)n1c(/C=C/c2cccc([N+](=O)[O-])c2)nc2ccccc2c1=O	·	·	1.1	i	·	·
CCc1nnc(NC(=O)CCn2cnc3ccccc3c2=O)s1	·	·	-0.32	i	·	·
SMILES	HCT116 PTEN-null	HCT116 bCat-KO	Dynein cargo inh	Autophagy HCS	SDO1 yeast rescue	Dynein inh conf
COc1cccc(/C=C/C(=O)c2ccc(C)c([N+](=O)[O-])c2)c1	2.4*	2.7*	-4*	i	-0.34	+
COC1=C(C)C(O)=C(C(=O)/C=C/c2ccccc2)C(=O)C1(C)C	·	·	-5.2*	·	·	+
COc1ccc(N2C(=S)NC3N2C(=S)NC3(C)c2ccccc2)cc1 (centres undefined)	·	·	-0.082	i	·	·
Cc1ccc([N+](=O)[O-])cc1S(=O)(=O)NCCc1c(C)[nH]c2c(C)cccc12	99	97	-0.46	i	0.74	·
COc1ccc(-c2csc3ncnc(Cl)c23)cc1	·	·	-4.1*	i	·	i
Cc1ccc(NC(=O)c2ccc([N+](=O)[O-])o2)cc1C	·	·	-1	i	·	·

Compound activity: PubChem, several laboratories
